# Test results: ChEMBL document CHEMBL1155221, “Identification of novel indanylsulfonamide guanylhydrazones as potent 5-HT6 serotonin receptor antagonists” (J Med Chem, 2009)
# pIC50, pKi: −log10 of the molar value.
# Assays:
# [1] = target: T1, 5-hydroxytryptamine receptor 6 (Homo sapiens, UniProt P50406); experiment: Displacement of [3H]LSD from human cloned 5HT6 receptor expressed in human HeLa cells; type: cell-based
# [2] = target: T1, 5-hydroxytryptamine receptor 6; experiment: Displacement of [3H]LSD from human recombinant 5HT6 receptor expressed in HEK293 cells after 60 mins by liquid scintillation counting; type: cell-based
# Procedure, shortened: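 Competition binding on membranes from HEK-293 cells expressing recombinant human 5-HT6 receptor, with [3H]-LSD as radioligand. […] Values are mean ± SEM of three experiments.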
# [3] = target: T1, 5-hydroxytryptamine receptor 6; experiment: Inhibition of [3H]LSD binding to human recombinant 5HT6 receptor expressed in HEK293 cells at 100 nM after 60 mins by liquid scintillation counting; type: cell-based
# Procedure, shortened: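 Single-point competition at 100 nM test compound against [3H]-LSD on membranes from HEK-293 cells expressing recombinant human 5-HT6 receptor. Percent inhibition of radioligand binding reported.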
# [4] = target: T1, 5-hydroxytryptamine receptor 6; experiment: Antagonist activity at human 5HT6 receptor expressed in HEK293F cells assessed as inhibition of 5-HT-stimulated cAMP production at […] after 30 mins by HTRF assay; type: functional, cell-based
# Procedure, shortened: (§1)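 HEK-293F cells stably expressing human 5-HT6 receptor. Compounds were tested against 5-HT-stimulated cAMP production, with cAMP read by homogeneous time-resolved fluorescence (HTRF). Antagonism expressed as Imax and IC50. Data are mean ± SEM of three experiments.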
# [5] = target: T1, 5-hydroxytryptamine receptor 6; experiment: Antagonist activity at human 5HT6 receptor expressed in HEK293F cells assessed as inhibition of 5-HT-stimulated cAMP production after 30 mins by HTRF assay; type: functional, cell-based; procedure, shortened: as §1
# [6] = target: T1, 5-hydroxytryptamine receptor 6; experiment: Antagonist activity at human 5HT6 receptor expressed in HEK293F cells assessed as inhibition of 5-HT-stimulated cAMP production at […] after 30 mins by HTRF assay relative to (+/-)-6-chloro-N-(3-(1-methylpyrrolidin-3-yl)-1H-inden-5-yl)imidazo[2,1-b]thiazole-5-sulfonamide; type: functional, cell-based
# [7] = target: T2, Adrenergic receptor alpha-2 (Homo sapiens, UniProt P08913+P18825+P18089); experiment: Inhibition of human alpha 2 adrenoceptor
# T2 sequence (P08913 whole entry): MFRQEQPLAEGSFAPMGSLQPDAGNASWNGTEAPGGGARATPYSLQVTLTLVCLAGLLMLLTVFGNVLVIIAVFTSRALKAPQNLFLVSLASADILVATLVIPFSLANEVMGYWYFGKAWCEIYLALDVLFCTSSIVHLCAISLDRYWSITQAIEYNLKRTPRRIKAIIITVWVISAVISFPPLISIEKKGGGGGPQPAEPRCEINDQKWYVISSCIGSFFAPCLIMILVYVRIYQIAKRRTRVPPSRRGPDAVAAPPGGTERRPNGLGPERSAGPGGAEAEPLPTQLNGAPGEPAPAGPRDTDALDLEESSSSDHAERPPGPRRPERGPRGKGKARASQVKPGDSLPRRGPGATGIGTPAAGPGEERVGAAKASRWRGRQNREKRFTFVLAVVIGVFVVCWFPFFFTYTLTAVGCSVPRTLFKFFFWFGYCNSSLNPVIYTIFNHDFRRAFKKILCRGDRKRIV
# T2 sequence (P18825 whole entry): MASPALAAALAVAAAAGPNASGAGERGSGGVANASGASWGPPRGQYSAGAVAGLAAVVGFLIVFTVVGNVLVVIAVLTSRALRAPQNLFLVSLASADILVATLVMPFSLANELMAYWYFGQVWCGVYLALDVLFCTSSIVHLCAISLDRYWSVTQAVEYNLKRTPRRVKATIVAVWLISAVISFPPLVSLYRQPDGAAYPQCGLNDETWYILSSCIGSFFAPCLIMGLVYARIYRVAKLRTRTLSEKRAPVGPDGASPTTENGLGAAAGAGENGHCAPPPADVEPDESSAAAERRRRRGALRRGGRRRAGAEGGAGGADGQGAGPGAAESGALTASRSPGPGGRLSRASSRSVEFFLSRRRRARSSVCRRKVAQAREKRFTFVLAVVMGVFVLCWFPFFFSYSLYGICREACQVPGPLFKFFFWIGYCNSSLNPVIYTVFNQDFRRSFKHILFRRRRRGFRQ
# T2 sequence (P18089 whole entry): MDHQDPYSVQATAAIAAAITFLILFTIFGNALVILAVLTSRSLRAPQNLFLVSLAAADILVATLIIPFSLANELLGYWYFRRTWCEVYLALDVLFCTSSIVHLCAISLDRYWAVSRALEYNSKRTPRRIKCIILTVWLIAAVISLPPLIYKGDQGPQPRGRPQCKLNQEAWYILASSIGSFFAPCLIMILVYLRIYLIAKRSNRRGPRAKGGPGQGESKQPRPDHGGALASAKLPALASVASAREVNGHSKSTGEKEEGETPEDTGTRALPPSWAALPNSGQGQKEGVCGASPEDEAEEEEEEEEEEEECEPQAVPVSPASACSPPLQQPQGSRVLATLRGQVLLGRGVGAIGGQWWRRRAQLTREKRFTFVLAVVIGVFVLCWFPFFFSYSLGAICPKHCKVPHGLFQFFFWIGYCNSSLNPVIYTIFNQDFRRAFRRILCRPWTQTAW
# [8] = target: T3, 5-hydroxytryptamine receptor 1A (Homo sapiens, UniProt P08908); experiment: Inhibition of human 5HT1A receptor
# T3 sequence (P08908 whole entry): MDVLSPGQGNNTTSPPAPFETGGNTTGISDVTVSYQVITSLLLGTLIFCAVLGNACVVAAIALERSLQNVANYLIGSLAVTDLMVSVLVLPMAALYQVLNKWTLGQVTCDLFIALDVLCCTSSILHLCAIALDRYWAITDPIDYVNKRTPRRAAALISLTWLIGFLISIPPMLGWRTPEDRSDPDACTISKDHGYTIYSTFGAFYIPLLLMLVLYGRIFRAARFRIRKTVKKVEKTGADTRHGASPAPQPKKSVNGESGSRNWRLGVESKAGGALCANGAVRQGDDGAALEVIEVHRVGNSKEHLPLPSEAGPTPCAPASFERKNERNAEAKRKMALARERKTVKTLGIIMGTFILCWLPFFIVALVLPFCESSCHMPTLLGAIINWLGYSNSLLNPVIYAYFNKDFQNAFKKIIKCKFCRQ
# [9] = target: T4, Adrenergic receptor alpha-1 (Rattus norvegicus, UniProt P15823+P23944+P43140); experiment: Inhibition of rat alpha 1 adrenoceptor
# T4 sequence (P15823 whole entry): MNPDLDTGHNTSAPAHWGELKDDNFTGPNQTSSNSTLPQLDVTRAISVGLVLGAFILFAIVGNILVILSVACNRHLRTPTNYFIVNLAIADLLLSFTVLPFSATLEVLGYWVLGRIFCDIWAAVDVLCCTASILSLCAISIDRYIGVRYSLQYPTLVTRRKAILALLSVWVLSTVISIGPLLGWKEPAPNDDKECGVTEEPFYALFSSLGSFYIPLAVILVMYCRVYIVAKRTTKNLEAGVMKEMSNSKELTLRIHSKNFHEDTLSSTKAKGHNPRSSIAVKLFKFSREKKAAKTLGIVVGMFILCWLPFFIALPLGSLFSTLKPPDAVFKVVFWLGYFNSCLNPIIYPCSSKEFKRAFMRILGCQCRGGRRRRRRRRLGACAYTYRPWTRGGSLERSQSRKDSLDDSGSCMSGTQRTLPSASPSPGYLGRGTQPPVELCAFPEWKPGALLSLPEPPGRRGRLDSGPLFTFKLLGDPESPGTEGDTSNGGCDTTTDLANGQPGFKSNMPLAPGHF
# T4 sequence (P23944 whole entry): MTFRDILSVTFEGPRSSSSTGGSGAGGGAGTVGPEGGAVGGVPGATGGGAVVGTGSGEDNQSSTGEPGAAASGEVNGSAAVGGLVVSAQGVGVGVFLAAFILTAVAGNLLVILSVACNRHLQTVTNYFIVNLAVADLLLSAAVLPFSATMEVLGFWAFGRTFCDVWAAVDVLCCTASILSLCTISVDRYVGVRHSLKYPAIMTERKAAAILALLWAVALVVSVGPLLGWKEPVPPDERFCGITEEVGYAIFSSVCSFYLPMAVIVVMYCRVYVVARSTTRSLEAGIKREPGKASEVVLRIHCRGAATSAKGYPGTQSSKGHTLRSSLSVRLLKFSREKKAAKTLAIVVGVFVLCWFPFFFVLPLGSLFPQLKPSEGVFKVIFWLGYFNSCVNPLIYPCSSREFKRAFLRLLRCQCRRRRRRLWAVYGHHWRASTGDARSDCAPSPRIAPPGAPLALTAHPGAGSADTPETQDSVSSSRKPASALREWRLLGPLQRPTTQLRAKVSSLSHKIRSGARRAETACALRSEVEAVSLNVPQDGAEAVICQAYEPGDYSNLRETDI
# T4 sequence (P43140 whole entry): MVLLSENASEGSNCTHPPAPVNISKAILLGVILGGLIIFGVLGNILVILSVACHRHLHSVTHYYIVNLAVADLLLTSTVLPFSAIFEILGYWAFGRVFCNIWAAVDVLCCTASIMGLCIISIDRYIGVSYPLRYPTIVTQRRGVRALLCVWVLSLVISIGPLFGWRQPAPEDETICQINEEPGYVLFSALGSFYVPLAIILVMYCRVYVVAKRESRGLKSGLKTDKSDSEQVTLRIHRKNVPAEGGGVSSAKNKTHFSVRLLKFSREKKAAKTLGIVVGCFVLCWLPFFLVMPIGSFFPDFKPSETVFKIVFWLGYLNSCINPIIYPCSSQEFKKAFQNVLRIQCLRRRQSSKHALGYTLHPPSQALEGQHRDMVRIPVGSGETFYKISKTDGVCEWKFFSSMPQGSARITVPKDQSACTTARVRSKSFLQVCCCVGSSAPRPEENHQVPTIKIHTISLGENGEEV
# [10] = target: T5, 5-hydroxytryptamine receptor 2C (Homo sapiens, UniProt P28335); experiment: Inhibition of human 5HT2C receptor
# T5 sequence (P28335 whole entry): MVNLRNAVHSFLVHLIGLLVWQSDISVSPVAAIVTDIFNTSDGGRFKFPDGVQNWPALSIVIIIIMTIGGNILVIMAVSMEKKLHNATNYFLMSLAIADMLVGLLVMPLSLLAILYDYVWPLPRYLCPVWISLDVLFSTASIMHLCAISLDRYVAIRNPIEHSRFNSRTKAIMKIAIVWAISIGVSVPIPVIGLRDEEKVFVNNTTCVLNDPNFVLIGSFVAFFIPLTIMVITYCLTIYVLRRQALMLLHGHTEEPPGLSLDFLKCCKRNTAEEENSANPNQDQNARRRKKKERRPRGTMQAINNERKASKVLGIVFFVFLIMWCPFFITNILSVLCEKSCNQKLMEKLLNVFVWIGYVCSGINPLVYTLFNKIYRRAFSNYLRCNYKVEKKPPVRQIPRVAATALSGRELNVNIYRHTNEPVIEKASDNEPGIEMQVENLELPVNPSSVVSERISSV
# [11] = target: Sodium-dependent serotonin transporter (Homo sapiens, UniProt P31645); experiment: Inhibition of human SERT
# Chain of Sodium-dependent serotonin transporter (P31645 whole entry): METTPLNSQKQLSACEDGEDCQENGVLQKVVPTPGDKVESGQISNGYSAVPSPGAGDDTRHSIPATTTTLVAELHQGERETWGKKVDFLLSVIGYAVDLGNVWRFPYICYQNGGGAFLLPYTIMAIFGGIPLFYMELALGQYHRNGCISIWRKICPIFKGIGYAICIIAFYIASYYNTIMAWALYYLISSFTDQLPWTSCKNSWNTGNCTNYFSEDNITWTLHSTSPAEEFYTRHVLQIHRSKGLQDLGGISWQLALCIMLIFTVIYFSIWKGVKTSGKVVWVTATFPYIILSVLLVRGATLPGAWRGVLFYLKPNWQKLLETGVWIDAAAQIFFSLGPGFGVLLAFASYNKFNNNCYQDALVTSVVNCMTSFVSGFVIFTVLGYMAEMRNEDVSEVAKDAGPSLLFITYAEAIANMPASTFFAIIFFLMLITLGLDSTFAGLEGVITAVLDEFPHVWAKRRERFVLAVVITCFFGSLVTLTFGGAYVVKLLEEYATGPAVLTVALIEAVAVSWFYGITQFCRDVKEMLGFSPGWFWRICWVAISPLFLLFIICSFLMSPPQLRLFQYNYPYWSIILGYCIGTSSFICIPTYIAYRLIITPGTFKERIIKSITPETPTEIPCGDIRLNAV
# T1 sequence (P50406 whole entry): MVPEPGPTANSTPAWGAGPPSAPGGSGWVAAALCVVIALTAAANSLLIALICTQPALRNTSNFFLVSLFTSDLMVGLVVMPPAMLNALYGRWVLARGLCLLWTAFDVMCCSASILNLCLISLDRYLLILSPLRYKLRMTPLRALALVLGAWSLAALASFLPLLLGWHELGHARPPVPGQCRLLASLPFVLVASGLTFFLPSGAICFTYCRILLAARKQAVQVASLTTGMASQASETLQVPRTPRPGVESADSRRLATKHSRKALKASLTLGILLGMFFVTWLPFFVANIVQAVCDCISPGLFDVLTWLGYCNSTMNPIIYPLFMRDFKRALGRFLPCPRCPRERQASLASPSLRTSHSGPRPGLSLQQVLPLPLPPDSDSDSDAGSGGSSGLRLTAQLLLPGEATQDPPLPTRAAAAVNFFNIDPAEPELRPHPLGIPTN
SMILES,pKi [1],pKi [2],inhibition [3],Imax [4],pIC50 [5],Imax [6],pIC50 [7],pIC50 [8],pIC50 [9],pIC50 [10],pIC50 [11],IC50 [7]
C/C(=N\NC(=N)N)c1cn(S(=O)(=O)c2ccc(N)cc2)c2ccccc12,≥ 8.10,–,–,–,–,–,–,–,–,–,–,–
CN1CCC(C2=CCc3ccc(NS(=O)(=O)c4c(Cl)nc5sccn45)cc32)C1 (stereo not drawn),–,8.52,> 80%,100%,5.80,–,–,–,–,–,–,–
CN(c1ccc2c(c1)/C(=N/NC(=N)N)CC2)S(=O)(=O)c1c(Cl)nc2sccn12.Cl,–,8.39,> 80%,–,7.27,102%,< 6.00,< 6.00,–,–,–,–
Cl.N=C(N)N/N=C1\CCc2cc(NS(=O)(=O)c3c(Cl)nc4sccn34)ccc21,–,8.59,> 80%,–,7.33,173%,< 6.00,< 5.00,–,–,–,–
CN1CCOc2ccc(S(=O)(=O)Nc3ccc4c(c3)/C(=N/NC(=N)N)CC4)cc21,–,7.59,> 80%,–,6.24,187%,–,< 6.00,–,–,–,–
CC1Cc2ccc(NS(=O)(=O)c3c(Cl)nc4sccn34)cc2/C1=N/NC(=N)N.Cl (racemic),–,8.80,> 80%,–,7.24,157%,< 6.00,< 6.00,< 6.00,< 6.00,< 6.00,–
N=C(N)N/N=C1\CCc2c(NS(=O)(=O)c3c(Cl)nc4sccn34)cccc21,–,–,2%,–,–,–,–,–,–,–,–,–
O=S(=O)(Nc1ccc2c(c1)/C(=N/NC1=NCCN1)CC2)c1c(Cl)nc2sccn12,–,8.66,> 80%,–,6.75,173%,–,–,< 6.00,< 5.00,< 5.00,> 1 ×10⁴ nM
Cl.N=C(N)N/N=C1\CCc2ccc(NS(=O)(=O)c3c(Cl)nc4sccn34)cc21,–,8.92,> 80%,–,7.02,127%,–,< 5.00,< 6.00,< 5.00,< 5.00,> 1 ×10⁴ nM
C/C(=N\NC(=N)N)c1cn(S(=O)(=O)c2c(Cl)nc3sccn23)c2ccccc12,≥ 8.10,–,–,–,–,–,–,–,–,–,–,–
COc1ccc(S(=O)(=O)Nc2ccc3[nH]cc(/C(C)=N/NC(=N)N)c3c2)cc1,9.00,–,–,–,–,–,–,–,–,–,–,–
CN1CCOc2ccc(S(=O)(=O)Nc3ccc4c(c3)/C(=N\NC3=NCCN3)CC4)cc21,–,7.15,> 80%,–,–,–,–,–,–,–,–,–
CC1(C)C/C(=N\NC(=N)N)c2cc(NS(=O)(=O)c3c(Cl)nc4sccn34)ccc21.Cl,–,8.28,> 80%,–,6.62,146%,–,< 6.00,–,< 6.00,< 5.00,> 1 ×10⁴ nM
Cl.N=C(N)N/N=C1\CCc2ccc(NS(=O)(=O)c3ccc4ccccc4c3)cc21,–,7.21,> 80%,–,7.28,127%,< 6.00,< 6.00,–,–,–,–
CC1(C)C/C(=N\NC2=NCCN2)c2cc(NS(=O)(=O)c3c(Cl)nc4sccn34)ccc21,–,–,77%,–,–,–,–,–,–,–,–,–
